Experimental data taken from ChEMBL document CHEMBL2390828, “Synthesis and biological characterization of spiro[2H-(1,3)-benzoxazine-2,4'-piperidine] based histone deacetylase inhibitors” (Eur J Med Chem, 2013).

Target: T1, Protein deacetylase HDAC6 (Homo sapiens, UniProt Q9UBN7)
T1 sequence (Q9UBN7 whole entry): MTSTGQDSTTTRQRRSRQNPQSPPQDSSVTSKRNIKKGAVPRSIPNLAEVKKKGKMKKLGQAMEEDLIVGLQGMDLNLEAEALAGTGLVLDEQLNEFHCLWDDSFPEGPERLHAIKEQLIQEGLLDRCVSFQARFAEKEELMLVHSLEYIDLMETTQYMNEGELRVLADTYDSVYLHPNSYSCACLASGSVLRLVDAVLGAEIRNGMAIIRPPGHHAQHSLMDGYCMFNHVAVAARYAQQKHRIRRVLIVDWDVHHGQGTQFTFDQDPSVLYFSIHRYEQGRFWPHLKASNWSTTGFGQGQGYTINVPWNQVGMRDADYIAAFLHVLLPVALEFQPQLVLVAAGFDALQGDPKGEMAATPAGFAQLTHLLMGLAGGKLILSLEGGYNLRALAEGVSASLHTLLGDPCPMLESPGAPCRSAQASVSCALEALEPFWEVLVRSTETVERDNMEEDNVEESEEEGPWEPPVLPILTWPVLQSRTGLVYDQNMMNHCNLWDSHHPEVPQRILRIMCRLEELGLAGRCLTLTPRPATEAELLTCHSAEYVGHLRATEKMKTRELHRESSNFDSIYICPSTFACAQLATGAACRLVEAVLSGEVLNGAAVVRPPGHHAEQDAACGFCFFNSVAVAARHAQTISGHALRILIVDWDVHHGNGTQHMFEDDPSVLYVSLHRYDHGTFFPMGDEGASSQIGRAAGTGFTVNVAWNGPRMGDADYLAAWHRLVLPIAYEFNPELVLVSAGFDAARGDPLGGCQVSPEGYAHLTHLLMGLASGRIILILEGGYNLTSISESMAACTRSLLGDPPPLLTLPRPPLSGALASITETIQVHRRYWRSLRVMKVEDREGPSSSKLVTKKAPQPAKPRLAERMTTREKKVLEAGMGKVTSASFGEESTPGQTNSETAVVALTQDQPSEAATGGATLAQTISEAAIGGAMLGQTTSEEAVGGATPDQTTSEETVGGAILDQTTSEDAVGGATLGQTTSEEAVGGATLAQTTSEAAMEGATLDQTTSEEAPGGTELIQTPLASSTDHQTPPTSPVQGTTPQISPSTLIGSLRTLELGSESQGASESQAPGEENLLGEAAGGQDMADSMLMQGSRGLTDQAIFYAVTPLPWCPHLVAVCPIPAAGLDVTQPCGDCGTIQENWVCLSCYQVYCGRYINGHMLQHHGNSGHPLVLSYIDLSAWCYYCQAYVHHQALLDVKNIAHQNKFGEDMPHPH
Test: Inhibition of HDAC6 (unknown origin)
Conditions: not given

SMILES | IC50 [µM]
O=C(/C=C/c1ccc2c(c1)C(=O)CC1(CCN(CCc3ccccc3)CC1)O2)NO | 0.16
O=C(/C=C/c1ccc2c(c1)C(=O)CC1(CCN(Cc3ccc(F)cc3)CC1)O2)NO | 0.19

Target: Histone deacetylase 2 (Homo sapiens, UniProt Q92769)
Sequence (Q92769 whole entry): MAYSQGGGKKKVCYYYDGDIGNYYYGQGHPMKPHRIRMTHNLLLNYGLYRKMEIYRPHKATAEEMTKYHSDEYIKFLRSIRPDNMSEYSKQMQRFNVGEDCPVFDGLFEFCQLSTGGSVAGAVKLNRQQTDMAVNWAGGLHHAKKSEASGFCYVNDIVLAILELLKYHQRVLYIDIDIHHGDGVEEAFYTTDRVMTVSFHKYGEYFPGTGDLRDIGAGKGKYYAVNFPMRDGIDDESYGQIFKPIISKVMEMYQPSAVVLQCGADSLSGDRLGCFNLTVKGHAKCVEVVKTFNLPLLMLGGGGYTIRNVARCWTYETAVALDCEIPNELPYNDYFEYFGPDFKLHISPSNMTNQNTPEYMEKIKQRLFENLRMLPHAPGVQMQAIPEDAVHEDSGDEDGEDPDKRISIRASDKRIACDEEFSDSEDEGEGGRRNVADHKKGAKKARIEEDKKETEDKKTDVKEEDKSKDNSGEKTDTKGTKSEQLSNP
Test: Inhibition of HDAC2 (unknown origin)
Conditions: not given

SMILES | IC50 [µM]
O=C(/C=C/c1ccc2c(c1)C(=O)CC1(CCN(CCc3ccccc3)CC1)O2)NO | 0.19
O=C(/C=C/c1ccc2c(c1)C(=O)CC1(CCN(Cc3ccc(F)cc3)CC1)O2)NO | 0.31

Target: Histone deacetylase 3 (Homo sapiens, UniProt O15379)
Sequence (O15379 whole entry): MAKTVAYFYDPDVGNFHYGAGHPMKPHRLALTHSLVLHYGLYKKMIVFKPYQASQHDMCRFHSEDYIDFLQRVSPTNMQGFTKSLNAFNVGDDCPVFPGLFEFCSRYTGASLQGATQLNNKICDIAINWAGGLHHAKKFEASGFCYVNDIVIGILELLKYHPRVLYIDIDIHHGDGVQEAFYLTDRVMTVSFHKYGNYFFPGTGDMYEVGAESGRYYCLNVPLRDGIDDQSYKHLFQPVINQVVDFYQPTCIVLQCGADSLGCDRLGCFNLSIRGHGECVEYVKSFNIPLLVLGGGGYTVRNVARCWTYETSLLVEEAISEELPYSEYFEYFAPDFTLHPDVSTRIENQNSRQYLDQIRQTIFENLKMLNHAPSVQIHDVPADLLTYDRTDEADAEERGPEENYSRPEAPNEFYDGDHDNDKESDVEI
Test: Inhibition of HDAC3 (unknown origin)
Conditions: not given

SMILES | IC50 [µM]
O=C(/C=C/c1ccc2c(c1)C(=O)CC1(CCN(CCc3ccccc3)CC1)O2)NO | 0.13
O=C(/C=C/c1ccc2c(c1)C(=O)CC1(CCN(Cc3ccc(F)cc3)CC1)O2)NO | 0.09

System: not listed separately
Test: AUC (0 to infinity) in CD1 mouse at 15 mg/kg, po
Format: ADME, organism-based
Set-up: time infinity, dose 15 mg/kg, route oral
Conditions: plasma
Method in brief: (§1)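 CD-1 mice got single doses of 5 mg/kg iv or 15 mg/kg orally. The iv vehicle was water with 3% DMSO and 9.7% encapsin. The oral vehicle was water with 5% DMSO and 9.5% encapsin. Plasma PK parameters were calculated, including AUC0–∞, clearance, half-life, Vss, cmax and oral bioavailability.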

SMILES | AUC(0-inf) [µg·h/mL]
O=C(/C=C/c1ccc2c(c1)C(=O)NC1(CCN(Cc3ccc(F)cc3)CC1)O2)NO | 1.98
O=C(/C=C/c1ccc2c(c1)C(=O)CC1(CCN(CCc3ccccc3)CC1)O2)NO | 1.6
O=C(/C=C/c1ccc2c(c1)C(=O)CC1(CCN(Cc3ccc(F)cc3)CC1)O2)NO | 1.24

System: not listed separately
Test: Volume of distribution at steady state in CD1 mouse at 5 mg/kg, iv and 15 mg/kg, po
Format: ADME, organism-based
Conditions: in vivo, read-out: Vdss
Method in brief: as §1

SMILES | Vd [L/kg]
O=C(/C=C/c1ccc2c(c1)C(=O)NC1(CCN(Cc3ccc(F)cc3)CC1)O2)NO | 3.1
O=C(/C=C/c1ccc2c(c1)C(=O)CC1(CCN(CCc3ccccc3)CC1)O2)NO | 8.6
O=C(/C=C/c1ccc2c(c1)C(=O)CC1(CCN(Cc3ccc(F)cc3)CC1)O2)NO | 5.9

System: not listed separately
Test: Tmax in CD1 mouse at 5 mg/kg, iv and 15 mg/kg, po
Format: ADME, organism-based
Conditions: in vivo
Method in brief: as §1

SMILES | Tmax [min]
O=C(/C=C/c1ccc2c(c1)C(=O)NC1(CCN(Cc3ccc(F)cc3)CC1)O2)NO | 5
O=C(/C=C/c1ccc2c(c1)C(=O)CC1(CCN(CCc3ccccc3)CC1)O2)NO | 15
O=C(/C=C/c1ccc2c(c1)C(=O)CC1(CCN(Cc3ccc(F)cc3)CC1)O2)NO | 15

System: not listed separately
Test: Clearance in CD1 mouse at 5 mg/kg, iv and 15 mg/kg, po
Format: ADME, organism-based
Conditions: in vivo
Method in brief: as §1

SMILES | clearance [L/h/kg]
O=C(/C=C/c1ccc2c(c1)C(=O)NC1(CCN(Cc3ccc(F)cc3)CC1)O2)NO | 2.66
O=C(/C=C/c1ccc2c(c1)C(=O)CC1(CCN(CCc3ccccc3)CC1)O2)NO | 4.79
O=C(/C=C/c1ccc2c(c1)C(=O)CC1(CCN(Cc3ccc(F)cc3)CC1)O2)NO | 3.35

System: not listed separately
Test: Terminal half life in CD1 mouse at 5 mg/kg, iv and 15 mg/kg, po
Format: ADME, organism-based
Conditions: in vivo, read-out: beta t1/2 (converted)
Method in brief: as §1

SMILES | half-life [min]
O=C(/C=C/c1ccc2c(c1)C(=O)NC1(CCN(Cc3ccc(F)cc3)CC1)O2)NO | 414

System: not listed separately
Test: AUC (0 to infinity) in CD1 mouse at 5 mg/kg, iv
Format: ADME, organism-based
Set-up: time infinity, dose 5 mg/kg, route intravenous
Conditions: plasma
Method in brief: as §1

SMILES | AUC(0-inf) [µg·h/mL]
O=C(/C=C/c1ccc2c(c1)C(=O)NC1(CCN(Cc3ccc(F)cc3)CC1)O2)NO | 1.88
O=C(/C=C/c1ccc2c(c1)C(=O)CC1(CCN(CCc3ccccc3)CC1)O2)NO | 1.04
O=C(/C=C/c1ccc2c(c1)C(=O)CC1(CCN(Cc3ccc(F)cc3)CC1)O2)NO | 1.49

System: not listed separately
Test: Cmax in CD1 mouse at 5 mg/kg, iv
Format: ADME, organism-based
Set-up: dose 5 mg/kg, route intravenous
Conditions: in vivo
Method in brief: as §1

SMILES | Cmax [µM]
O=C(/C=C/c1ccc2c(c1)C(=O)NC1(CCN(Cc3ccc(F)cc3)CC1)O2)NO | 13
O=C(/C=C/c1ccc2c(c1)C(=O)CC1(CCN(CCc3ccccc3)CC1)O2)NO | 6.34
O=C(/C=C/c1ccc2c(c1)C(=O)CC1(CCN(Cc3ccc(F)cc3)CC1)O2)NO | 11

Target: T2, Voltage-gated inwardly rectifying potassium channel KCNH2 (Homo sapiens, UniProt Q12809)
T2 sequence (Q12809 whole entry): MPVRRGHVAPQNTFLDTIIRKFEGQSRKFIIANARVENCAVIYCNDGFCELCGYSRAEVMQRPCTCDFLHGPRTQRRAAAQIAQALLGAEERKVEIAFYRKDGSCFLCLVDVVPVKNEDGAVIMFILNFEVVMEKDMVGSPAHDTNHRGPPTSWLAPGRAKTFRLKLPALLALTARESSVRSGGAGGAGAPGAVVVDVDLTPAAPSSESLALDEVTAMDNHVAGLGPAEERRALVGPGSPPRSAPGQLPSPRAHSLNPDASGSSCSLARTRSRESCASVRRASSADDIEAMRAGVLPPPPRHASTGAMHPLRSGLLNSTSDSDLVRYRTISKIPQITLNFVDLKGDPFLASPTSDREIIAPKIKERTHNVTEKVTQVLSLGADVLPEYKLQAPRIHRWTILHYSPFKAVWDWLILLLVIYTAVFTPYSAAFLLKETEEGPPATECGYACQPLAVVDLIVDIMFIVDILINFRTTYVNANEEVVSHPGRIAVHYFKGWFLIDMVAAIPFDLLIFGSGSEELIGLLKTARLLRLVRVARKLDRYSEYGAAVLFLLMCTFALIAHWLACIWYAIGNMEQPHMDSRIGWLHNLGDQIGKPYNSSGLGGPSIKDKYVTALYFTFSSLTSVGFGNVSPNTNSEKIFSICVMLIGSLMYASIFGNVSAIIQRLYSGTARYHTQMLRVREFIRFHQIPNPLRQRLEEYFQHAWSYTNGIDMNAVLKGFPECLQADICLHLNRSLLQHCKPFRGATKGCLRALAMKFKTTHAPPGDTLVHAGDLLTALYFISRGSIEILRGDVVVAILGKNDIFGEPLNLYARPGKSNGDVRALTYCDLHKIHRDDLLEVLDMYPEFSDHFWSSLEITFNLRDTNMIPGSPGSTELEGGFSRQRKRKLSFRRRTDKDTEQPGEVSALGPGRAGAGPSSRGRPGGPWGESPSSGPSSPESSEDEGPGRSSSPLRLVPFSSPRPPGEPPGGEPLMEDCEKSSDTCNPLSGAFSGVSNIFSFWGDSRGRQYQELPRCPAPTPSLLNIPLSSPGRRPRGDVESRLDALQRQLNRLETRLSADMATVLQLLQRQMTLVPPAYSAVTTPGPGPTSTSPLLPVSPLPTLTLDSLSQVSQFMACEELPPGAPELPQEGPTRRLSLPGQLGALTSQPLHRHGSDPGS
Test: Inhibition of human ERG channel
Conditions: not given

SMILES | inhibition (INH) [%]
O=C(/C=C/c1ccc2c(c1)C(=O)NC1(CCN(Cc3ccc(F)cc3)CC1)O2)NO | 70

Target: T2, Voltage-gated inwardly rectifying potassium channel KCNH2
Test: Displacement of [3H]astemizole from human ERG channel transfected in HEK293 cells after 60 mins by liquid scintillation counting analysis
Format: cell-based
Conditions: not given

SMILES | IC50 [µM]
O=C(/C=C/c1ccc2c(c1)C(=O)CC1(CCN(Cc3ccc(F)cc3)CC1)O2)NO | 2.38

System: not listed separately
Test: Solubility of the compound at pH 7.4
Format: physicochemical
Conditions: buffer

SMILES | solubility [µM]
O=C(/C=C/c1ccc2c(c1)C(=O)NC1(CCN(Cc3ccc(F)cc3)CC1)O2)NO | > 200

System: not listed separately
Test: Metabolic stability in human liver microsomes after 30 mins by LC-MS/MS analysis
Format: ADME, Microsome
Conditions: read-out: Stability
Method in brief: (§2)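 Compounds were incubated with mouse or human liver microsomal preparation for 30 min at 37 °C. The reaction was stopped with CH3CN. Unmetabolized compound was quantified by LC-MS/MS in MRM mode and reported as percent remaining. Replicates n ≥ 2, mean values given.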

SMILES | remaining at 0.5 h [%]
CN1C(=O)c2cc(/C=C/C(=O)NO)ccc2OC12CCN(Cc1ccc(F)cc1)CC2 | 60
O=C(/C=C/c1ccc2c(c1)C(=O)NC1(CCN(Cc3ccc(F)cc3)CC1)O2)NO | 71

System: not listed separately
Test: Metabolic stability in mouse liver microsomes after 30 mins by LC-MS/MS analysis
Format: ADME, Microsome
Conditions: read-out: Stability
Method in brief: as §2

SMILES | remaining at 0.5 h [%]
CN1C(=O)c2cc(/C=C/C(=O)NO)ccc2OC12CCN(Cc1ccc(F)cc1)CC2 | 39
O=C(/C=C/c1ccc2c(c1)C(=O)NC1(CCN(Cc3ccc(F)cc3)CC1)O2)NO | 98

System: A549
Test: Cytotoxicity against human A549 cells
Format: functional, cell-based
Conditions: not given

SMILES | IC50 [µM]
CN1C(=O)c2cc(/C=C/C(=O)NO)ccc2OC12CCN(Cc1ccc(F)cc1)CC2 | 2.1
O=C(/C=C/c1ccc2c(c1)C(=O)NC1(CCN(Cc3ccc(F)cc3)CC1)O2)NO | 1.67
O=C(/C=C/c1ccc2c(c1)C(=O)CC1(CCN(CCc3ccccc3)CC1)O2)NO | 0.551
O=C(/C=C/c1ccc2c(c1)C(=O)CC1(CCN(Cc3ccc(F)cc3)CC1)O2)NO | 1.32

System: HCT-116
Test: Cytotoxicity against human HCT116 cells
Format: functional, cell-based
Conditions: not given

SMILES | IC50 [µM]
CN1C(=O)c2cc(/C=C/C(=O)NO)ccc2OC12CCN(Cc1ccc(F)cc1)CC2 | 0.848
O=C(/C=C/c1ccc2c(c1)C(=O)NC1(CCN(Cc3ccc(F)cc3)CC1)O2)NO | 0.498
O=C(/C=C/c1ccc2c(c1)C(=O)CC1(CCN(CCc3ccccc3)CC1)O2)NO | 0.201
O=C(/C=C/c1ccc2c(c1)C(=O)CC1(CCN(Cc3ccc(F)cc3)CC1)O2)NO | 0.777

System: K562
Test: Cytotoxicity against human K562 cells
Format: functional, cell-based
Conditions: not given

SMILES | IC50 [µM]
CN1C(=O)c2cc(/C=C/C(=O)NO)ccc2OC12CCN(Cc1ccc(F)cc1)CC2 | 0.734
O=C(/C=C/c1ccc2c(c1)C(=O)NC1(CCN(Cc3ccc(F)cc3)CC1)O2)NO | 0.961
O=C(/C=C/c1ccc2c(c1)C(=O)CC1(CCN(CCc3ccccc3)CC1)O2)NO | 0.18
O=C(/C=C/c1ccc2c(c1)C(=O)CC1(CCN(Cc3ccc(F)cc3)CC1)O2)NO | 0.681

Target: Histone deacetylase
Test: Inhibition of HDAC in human Hela cell nuclear extract after 15 mins
Format: protein assay
Conditions: not given

SMILES | IC50 [µM]
CN1C(=O)c2cc(/C=C/C(=O)NO)ccc2OC12CCN(Cc1ccc(F)cc1)CC2 | 0.137
O=C(/C=C/c1ccc2c(c1)C(=O)NC1(CCN(Cc3ccc(F)cc3)CC1)O2)NO | 0.103
O=C(/C=C/c1ccc2c(c1)C(=O)CC1(CCN(CCc3ccccc3)CC1)O2)NO | 0.113
O=C(/C=C/c1ccc2c(c1)C(=O)CC1(CCN(Cc3ccc(F)cc3)CC1)O2)NO | 0.108

System: not listed separately
Test: Cmax in CD1 mouse at 15 mg/kg, po
Conditions: CD1, mouse, in vivo

SMILES | Cmax [µM]
O=C(/C=C/c1ccc2c(c1)C(=O)NC1(CCN(Cc3ccc(F)cc3)CC1)O2)NO | 5.05
O=C(/C=C/c1ccc2c(c1)C(=O)CC1(CCN(CCc3ccccc3)CC1)O2)NO | 2.49
O=C(/C=C/c1ccc2c(c1)C(=O)CC1(CCN(Cc3ccc(F)cc3)CC1)O2)NO | 1.83

System: not listed separately
Test: Oral bioavailability in CD1 mouse at 15 mg/kg
Conditions: in vivo

SMILES | bioavailability [%]
O=C(/C=C/c1ccc2c(c1)C(=O)NC1(CCN(Cc3ccc(F)cc3)CC1)O2)NO | 35
O=C(/C=C/c1ccc2c(c1)C(=O)CC1(CCN(CCc3ccccc3)CC1)O2)NO | 51.1
O=C(/C=C/c1ccc2c(c1)C(=O)CC1(CCN(Cc3ccc(F)cc3)CC1)O2)NO | 27.6
